As usually defined, the mortality is the percentage killed. For orientation: inhibition means the change of the read-out against control, counted positive when it falls.

The record followed here is ChEMBL document CHEMBL3046066, “Synthesis of new fluorinated Tebufenpyrad analogs with acaricidal activity through regioselective pyrazole formation” (2008).

The subject of assay [1] is Tetranychus urticae. As to the kind of experiment: Acaricidal activity against Tetranychus urticae (two-spotted spider mite) assessed as mortality at 5 g/L measured after 6 days. In kind it is functional. Conditions: 144 h. In outline:
(§1)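 Each compound was applied as a solution, with active-principle concentration in the assay of 5 g/L (preliminary screen) or 0.16 g/L. Adulticide effect (% adult mortality) and fertility inhibition (%) were scored 24 h, 4 days and 6 days after application.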

The test system of assay [2] is Tetranychus urticae. Description: Acaricidal activity against Tetranychus urticae (two-spotted spider mite) assessed as fertility inhibition at 0.16 g/L measured after 24 hr. Format: functional. In outline:
as §1

The subject of assay [3] is Tetranychus urticae. As to the kind of experiment: Acaricidal activity against Tetranychus urticae (two-spotted spider mite) assessed as mortality at 5 g/L measured after 24 hr. Format: functional. In outline: as §1
Assay [4] relates to Tetranychus urticae. As to the kind of experiment: Acaricidal activity against Tetranychus urticae (two-spotted spider mite) assessed as mortality at 0.16 g/L measured after 24 hr. Format: functional. An outline of the steps:
as §1

In assay [5] the test system is Tetranychus urticae. As to the kind of experiment: Acaricidal activity against Tetranychus urticae (two-spotted spider mite) assessed as fertility inhibition at 0.16 g/L measured after 6 days. Format: functional. The note with it: 144 h. In outline: as §1
The subject of assay [6] is Tetranychus urticae. Description: Acaricidal activity against Tetranychus urticae (two-spotted spider mite) assessed as fertility inhibition at 5 g/L measured after 6 days. Conditions: 144 h. In kind it is functional. In outline:
as §1

In assay [7] the test system is Tetranychus urticae. As to the kind of experiment: Acaricidal activity against Tetranychus urticae (two-spotted spider mite) assessed as mortality at 0.16 g/L measured after 6 days. In kind it is functional. The note with it: 144 h. In outline:
as §1

In assay [8] the test system is Tetranychus urticae. Description: Acaricidal activity against Tetranychus urticae (two-spotted spider mite) assessed as fertility inhibition at 5 g/L measured after 4 days. Format: functional. The note with it: 96 h. An outline of the steps:
as §1

Assay [9] relates to Tetranychus urticae. As to the kind of experiment: Acaricidal activity against Tetranychus urticae (two-spotted spider mite) assessed as mortality at 0.16 g/L measured after 4 days. In kind it is functional. Conditions: 96 h. An outline of the steps:
as §1

The test system of assay [10] is Tetranychus urticae. As to the kind of experiment: Acaricidal activity against Tetranychus urticae (two-spotted spider mite) assessed as fertility inhibition at 0.16 g/L measured after 4 days. Format: functional. Conditions: 96 h. An outline of the steps: as §1
Assay [11] relates to Tetranychus urticae. As to the kind of experiment: Acaricidal activity against Tetranychus urticae (two-spotted spider mite) assessed as mortality at 5 g/L measured after 4 days. Format: functional. Conditions: 96 h. An outline of the steps: as §1
Assay [12] concerns Tetranychus urticae. As to the kind of experiment: Acaricidal activity against Tetranychus urticae (two-spotted spider mite) assessed as fertility inhibition at 5 g/L measured after 24 hr. Format: functional. An outline of the steps: as §1
Assay [13] concerns Tetranychus urticae. As to the kind of experiment: Acaricidal activity against Tetranychus urticae (two-spotted spider mite) assessed as mortality at 1.5 g/L measured first 4 days. In kind it is functional, organism-based. An outline of the steps: (§2)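 Solutions at 1.50, 0.67 and 0.16 g/L were applied for a lower-concentration follow-up to the 5 g/L screen. Adult mortality (%) was scored over time after application, including within the first 24 h.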

In assay [14] the test system is Tetranychus urticae. As to the kind of experiment: Acaricidal activity against Tetranychus urticae (two-spotted spider mite) assessed as mortality at 1.5 g/L measured within 24 hr. Format: functional. An outline of the steps:
as §2

Assay [15] deals with Tetranychus urticae. Description: Acaricidal activity against Tetranychus urticae (two-spotted spider mite) assessed as mortality at 0.67 g/L measured within 24 hr. Format: functional. In outline: as §2

The source made the active and inactive calls. The calls are words filed in the database; no cut-off is given here.

Consider `CCc1nn(C)c(C(=O)NCc2ccc(C(C)(C)C)cc2)c1Cl` [TEBUFENPYRAD], for which the mortality at 5000 µg/mL in assay [1], in assay [3] and in [11] was 100% throughout. For the same compound, the figures for the inhibition at 160 µg/mL in assay [2], in assay [5] and in [10] were 84%, 100% and 100%, respectively. Further, the mortality at 160 µg/mL in assay [4] came out at 92%; in assay [7] it was 100%; in [9] it was 100%. The inhibition at 5000 µg/mL in [6], in assay [8] and in [12] was 100% in each case.

For the compound `CC(F)c1nn(C)c(C(=O)NCc2ccc(C(C)(C)C)cc2)c1Cl` (stereo not given), the figures for the mortality at 5000 µg/mL in [1], in assay [3] and in [11] were 100%, 70% and 75%, respectively. Besides, the inhibition at 160 µg/mL in assay [2] was 95%; in [5] it was 96%; in assay [10] it was 95%. In addition, the mortality at 160 µg/mL in assay [4] was 48%; in [7] it was 66%; in [9] it was 44%. The inhibition at 5000 µg/mL in assay [6], in assay [8] and in assay [12] was 100% in each case. For the same compound, in [13], the result was Active.

`Cn1nc(CCF)c(Cl)c1C(=O)NCc1ccc(C(C)(C)C)cc1`: the mortality at 5000 µg/mL in assay [1], in assay [3] and in [11] was 100% in each case. For the same compound, the inhibition at 160 µg/mL in assay [2], in assay [5] and in assay [10] was 100% in each case. Further, the results for the mortality at 160 µg/mL in [4], in assay [7] and in assay [9] were 96%, 100% and 100%, respectively. Moreover, in assay [14], the mortality at 1500 µg/mL worked out at 100%. In addition, the inhibition at 5000 µg/mL in assay [6], in assay [8] and in assay [12] was 100% in each case. In [15], the mortality at 670 µg/mL amounted to 96%. For the same compound, the result in [13] was Active.

On to `CC(F)c1cc(C(=O)NCc2ccc(C(C)(C)C)cc2)n(C)n1` (stereo not given), for which the mortality at 5000 µg/mL in [1] was determined as 80%; in assay [3] it was 70%; in assay [11], 70%. Also, the inhibition at 160 µg/mL in assay [2] was determined as 68%; in assay [5], 94%; in [10], 91%. Further, the figures for the mortality at 160 µg/mL in assay [4], in [7] and in assay [9] were 16%, 10% and 10%, respectively. In addition, the inhibition at 5000 µg/mL stood at 100% in assay [6], 96% in assay [8] and 100% in assay [12].

Regarding `Cn1nc(C(F)C(F)(F)F)c(Cl)c1C(=O)NCc1ccc(C(C)(C)C)cc1` (stereo not given), the mortality at 5000 µg/mL in [1] is 60%; in assay [3], 10%; in assay [11], 10%. The results for the inhibition at 5000 µg/mL in assay [6], in assay [8] and in [12] were 65%, 60% and 53%, respectively.

On to `Cn1nc(CC(F)(F)F)c(Cl)c1C(=O)NCc1ccc(C(C)(C)C)cc1`, for which the mortality at 5000 µg/mL was 70% in assay [1], 25% in assay [3] and 30% in [11]. Moreover, the results for the inhibition at 5000 µg/mL in assay [6], in [8] and in [12] were 98%, 98% and 97%, respectively.

As for `Cn1nc(CC(F)F)c(Cl)c1C(=O)NCc1ccc(C(C)(C)C)cc1`, the mortality at 5000 µg/mL in assay [1], in assay [3] and in assay [11] was 100% in each case. In addition, the inhibition at 160 µg/mL in assay [2], in [5] and in assay [10] was 100% throughout. Further, the mortality at 160 µg/mL in [4] came out at 80%; in assay [7], 75%; in [9], 71%. Besides, in [14], the mortality at 1500 µg/mL turned out to be 100%. The inhibition at 5000 µg/mL in [6], in assay [8] and in assay [12] was 100% throughout. In addition, the result in assay [13] was Active.

Consider `Cn1nc(CC(F)F)cc1C(=O)NCc1ccc(C(C)(C)C)cc1`, for which the mortality at 5000 µg/mL in [1], in assay [3] and in assay [11] was 100% throughout. The inhibition at 160 µg/mL in [2] is 96%; in assay [5] it was 98%; in [10] it was 100%. The mortality at 160 µg/mL amounted to 59% in assay [4], 10% in [7] and 14% in [9]. In addition, the inhibition at 5000 µg/mL in [6], in [8] and in assay [12] was 100% throughout.
